≈ marks a conversion by molar mass, not a printed value.

In one experiment the test system is Klebsiella pneumoniae. Put plainly: Minimum inhibitory concentration against Klebsiella pneumoniae. In kind it is functional. The essentials: (§1)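 Agar dilution MIC in μg/mL. […] Organisms not run are marked not tested.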
Another experiment concerns Streptococcus pneumoniae. Put plainly: Minimum inhibitory concentration against Streptococcus pneumoniae. In kind it is functional. Put shortly: as §1
A further experiment relates to Salmonella typhi. Put plainly: Minimum inhibitory concentration against Salmonella typhi. In kind it is functional, Salmonella enterica subsp. enterica serovar Typhi. Particulars: Salmonella enterica.
The next experiment concerns Escherichia coli. As to the kind of experiment: Minimum inhibitory concentration against Escherichia coli. In kind it is functional. Put shortly:
as §1

For experiment [1], the system named is Haemophilus influenzae. Put plainly: (§2) Minimum inhibitory concentration against Haemophilus influenzae. In kind it is functional. Put shortly: as §1
In another experiment the test system is Streptococcus pyogenes. Put plainly: Minimum inhibitory concentration against Streptococcus pyogenes. In kind it is functional. Put shortly:
as §1

The next experiment relates to Staphylococcus aureus. As to the kind of experiment: Minimum inhibitory concentration against Staphylococcus aureus. In kind it is functional. The essentials:
as §1

Experiment [2] has as its system Haemophilus influenzae. The description is as §2. In kind it is functional. The essentials: as §1
This is another data set of the same source.

The subject of the next experiment is Klebsiella aerogenes. As to the kind of experiment: Minimum inhibitory concentration against Enterobacter aerogenes. In kind it is functional. Put shortly: as §1

Turning to `O=C(Cc1csc2ccc(Cl)cc12)N[C@@H]1C(=O)N2C(C(=O)O)=C(Cl)CS[C@H]12`, the MIC against Klebsiella pneumoniae worked out at 64 µg/mL (≈ 144 µM); in the experiment with Streptococcus pneumoniae it was 0.015 µg/mL (≈ 0.0338 µM); against Salmonella typhi, 128 µg/mL (≈ 289 µM); against Escherichia coli, 128 µg/mL (≈ 289 µM); with Haemophilus influenzae [1], 2 µg/mL (≈ 4.51 µM).

As to `O=C(COc1ccc([N+](=O)[O-])cc1)N[C@@H]1C(=O)N2C(C(=O)O)=C(Cl)CS[C@H]12`, the MIC is above 128 µg/mL against Klebsiella pneumoniae; 0.03 µg/mL (≈ 0.0725 µM) in the experiment on Streptococcus pneumoniae; above 128 µg/mL in the experiment on Salmonella typhi; 0.015 µg/mL (≈ 0.0362 µM) in the experiment on Streptococcus pyogenes; 0.25 µg/mL (≈ 0.604 µM) with Staphylococcus aureus; above 128 µg/mL with Escherichia coli. Further, the MIC was 1 µg/mL (≈ 2.42 µM) against Haemophilus influenzae [2], 2 µg/mL (≈ 4.83 µM) in the experiment with Haemophilus influenzae [1] and above 128 µg/mL against Klebsiella aerogenes.

For the compound `O=C(Cc1ccccc1)N[C@@H]1C(=O)N2C(C(=O)O)=C(Cl)CS[C@H]12`, the MIC in the experiment on Streptococcus pneumoniae was 0.125 µg/mL (≈ 0.354 µM); against Salmonella typhi it was 4 µg/mL (≈ 11.3 µM); against Klebsiella aerogenes it was 128 µg/mL (≈ 363 µM).

`O=C(Cc1ccc(O)cc1)N[C@@H]1C(=O)N2C(C(=O)O)=C(Cl)CS[C@H]12`: the MIC against Streptococcus pneumoniae was 0.25 µg/mL (≈ 0.678 µM); in the experiment with Salmonella typhi it was 8 µg/mL (≈ 21.7 µM).

As for `COC1=C(C(=O)O)N2C(=O)[C@@H](NC(=O)Cc3noc(C(Cl)(Cl)Cl)n3)[C@H]2SC1`, the MIC was above 128 µg/mL against Klebsiella pneumoniae; 4 µg/mL (≈ 8.74 µM) against Streptococcus pneumoniae; above 128 µg/mL against Salmonella typhi; 4 µg/mL (≈ 8.74 µM) in the experiment on Streptococcus pyogenes; 16 µg/mL (≈ 35 µM) against Staphylococcus aureus; above 128 µg/mL against Escherichia coli. The values for the MIC with Haemophilus influenzae [2], with Haemophilus influenzae [1] and in the experiment with Klebsiella aerogenes were 32 µg/mL (≈ 69.9 µM), 32 µg/mL (≈ 69.9 µM) and above 128 µg/mL, respectively.

Consider `O=C(Cc1csc(-c2ccccc2)n1)N[C@@H]1C(=O)N2C(C(=O)O)=C(Cl)CS[C@H]12`, for which the MIC against Salmonella typhi and against Klebsiella aerogenes was above 128 µg/mL in each case.

On to `O=C(COc1ccccc1)N[C@@H]1C(=O)N2C(C(=O)O)=C(Cl)CS[C@H]12`, for which the values for the MIC against Streptococcus pneumoniae and in the experiment with Salmonella typhi were 0.125 µg/mL (≈ 0.339 µM) and 64 µg/mL (≈ 174 µM), respectively.

`O=C(CSc1nccs1)N[C@@H]1C(=O)N2C(C(=O)O)=C(Cl)CS[C@H]12`: the MIC in the experiment on Klebsiella pneumoniae was found to be 16 µg/mL (≈ 40.8 µM); against Streptococcus pneumoniae it was 0.5 µg/mL (≈ 1.28 µM); against Salmonella typhi, 16 µg/mL (≈ 40.8 µM); against Streptococcus pyogenes, 0.25 µg/mL (≈ 0.638 µM); in the experiment on Staphylococcus aureus, 1 µg/mL (≈ 2.55 µM); in the experiment on Escherichia coli, 32 µg/mL (≈ 81.7 µM). The compound also had an MIC against Klebsiella aerogenes above 128 µg/mL.

For the compound `O=C(Cc1ccc(F)cc1)N[C@@H]1C(=O)N2C(C(=O)O)=C(Cl)CS[C@H]12`, the MIC with Klebsiella pneumoniae stood at 32 µg/mL (≈ 86.3 µM); in the experiment with Streptococcus pneumoniae, 0.125 µg/mL (≈ 0.337 µM); against Salmonella typhi, 16 µg/mL (≈ 43.2 µM); with Streptococcus pyogenes, 0.06 µg/mL (≈ 0.162 µM); against Staphylococcus aureus, 0.5 µg/mL (≈ 1.35 µM); against Escherichia coli, 32 µg/mL (≈ 86.3 µM). The MIC against Haemophilus influenzae [2] is 1 µg/mL (≈ 2.7 µM); in the experiment on Haemophilus influenzae [1] it was 4 µg/mL (≈ 10.8 µM); in the experiment with Klebsiella aerogenes, above 128 µg/mL.

Turning to `O=C(CSc1nc[nH]n1)N[C@@H]1C(=O)N2C(C(=O)O)=C(Cl)CS[C@H]12`, the MIC is 16 µg/mL (≈ 42.6 µM) against Klebsiella pneumoniae; 2 µg/mL (≈ 5.32 µM) with Streptococcus pneumoniae; 16 µg/mL (≈ 42.6 µM) in the experiment on Salmonella typhi; 0.5 µg/mL (≈ 1.33 µM) with Streptococcus pyogenes; 4 µg/mL (≈ 10.6 µM) against Staphylococcus aureus; 16 µg/mL (≈ 42.6 µM) against Escherichia coli. Moreover, the results for the MIC in the experiment with Haemophilus influenzae [2], in the experiment on Haemophilus influenzae [1] and in the experiment on Klebsiella aerogenes were 4 µg/mL (≈ 10.6 µM), 4 µg/mL (≈ 10.6 µM) and above 128 µg/mL, respectively.

Regarding `O=C(Cc1csc2ccc(Cl)cc12)N[C@@H]1C(=O)N2C(C(=O)O)=CCS[C@H]12`, the MIC against Klebsiella pneumoniae is 128 µg/mL (≈ 313 µM); in the experiment with Salmonella typhi it was above 128 µg/mL; in the experiment on Streptococcus pyogenes, 0.03 µg/mL (≈ 0.0734 µM); in the experiment on Staphylococcus aureus, 0.125 µg/mL (≈ 0.306 µM); with Escherichia coli, 128 µg/mL (≈ 313 µM).

Consider `O=C(Cc1noc(C(Cl)(Cl)Cl)n1)N[C@@H]1C(=O)N2C(C(=O)O)=C(Cl)CS[C@H]12`, for which the MIC against Klebsiella pneumoniae stood at 16 µg/mL (≈ 34.6 µM); against Streptococcus pneumoniae it was 0.5 µg/mL (≈ 1.08 µM); in the experiment on Salmonella typhi, 16 µg/mL (≈ 34.6 µM); in the experiment with Streptococcus pyogenes, 0.25 µg/mL (≈ 0.541 µM); against Staphylococcus aureus, 2 µg/mL (≈ 4.33 µM); in the experiment on Escherichia coli, 64 µg/mL (≈ 138 µM). In addition, the MIC with Haemophilus influenzae [2] was 4 µg/mL (≈ 8.66 µM); with Haemophilus influenzae [1], 4 µg/mL (≈ 8.66 µM); in the experiment on Klebsiella aerogenes it was above 128 µg/mL.

Source of the values: ChEMBL document CHEMBL1123986, “Oral absorption of cephalosporin antibiotics. 2. Expanded structure-activity relationships of 7-(arylacetamido)-3-substituted cephalosporins” (1988).
